The source of these data is ChEMBL document CHEMBL1122293, “Synthesis, evaluation of chemical reactivity, and murine antineoplastic activity of 2-hydroxy-5-(3,4-dichlorophenyl)-6,7-bis(hydroxymethyl)-2,3-dihydro-1H- pyrrolizine bis(2-propylcarbamate) and 2-acyloxy derivatives as potential water-soluble prodrugs” (J Med Chem, 1983).

Structures are written as SMILES. Converted amounts (≈) assume the structure as drawn.

Data set [1] concerns P388. As to the kind of experiment: Weight difference at 50 mg/kg (ip)against P388 Lymphocytic Leukemia in mice. Type of data set: functional, Mus musculus. The gist of the method:
(§1)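 Male CDF1 mice given 6×10^6 leukemia cells ip. Five daily ip doses beginning 24 h later, as Klucel suspension or aqueous solution. Acute toxicity on day 5; survival assessed on day 30. Weight difference reported as treated minus control (g).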

The test system of data set [2] is P388. As to the kind of experiment: Weight difference at 6.25 mg/kg (ip)against P388 Lymphocytic Leukemia in mice. Type of data set: functional, Mus musculus. A digest of the protocol:
as §1

In data set [3] the test system is P388. As to the kind of experiment: Weight difference at 80 mg/kg (ip)against P388 Lymphocytic Leukemia in mice. The format is functional, Mus musculus. A digest of the protocol: (§2)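 Male CDF1 mice inoculated ip with P388 leukemia cells. Nine daily ip doses beginning 24 h later, as suspensions in Klucel or water. Acute toxicity evaluated day 5. Weight difference reported as treated minus control (g).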

For data set [4], the system named is P388. As to the kind of experiment: Median survival time of test animals compared to controls at 10 mg/kg (ip) against P388 Lymphocytic Leukemia in mice. The format is functional, Mus musculus. A digest of the protocol:
(§3)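 P388 leukemia cells were given ip to male CDF1 mice. Dosing started 24 h later: nine daily ip doses given as suspensions in Klucel (hydroxypropylcellulose) or in water. Toxicity day was day 5 and evaluation was on day 30. The value is % T/C of median survival time against untreated controls, with a parallel positive-control arm.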

In data set [5] the test system is P388. As to the kind of experiment: Median survival time of test animals compared to controls at 100 mg/kg (ip) against P388 Lymphocytic Leukemia in mice. Type of data set: functional, Mus musculus. The gist of the method:
(§4)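 P388 leukemia cells were inoculated ip into male CDF1 mice. Treatment began 24 h later, given ip as five daily doses, either as a Klucel (hydroxypropylcellulose) suspension or as an aqueous solution. Acute toxicity was assessed on day 5 and results were read on day 30. The value is median survival of treated versus control mice, as % T/C.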

For data set [6], the system named is P388. As to the kind of experiment: Median survival time of test animals compared to controls at 12.5 mg/kg (ip) against P388 Lymphocytic Leukemia in mice. The format is functional, Mus musculus. A digest of the protocol: (§5)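 P388 leukemia cells inoculated ip into male CDF1 mice; ip treatment started 24 h later, five daily doses, as Klucel (hydroxypropylcellulose) suspension or aqueous solution. Acute toxicity on day 5. Day-30 median survival of treated versus control mice expressed as % T/C. Weight difference is treated minus control, in grams.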

Data set [7] relates to P388. As to the kind of experiment: Median survival time of test animals compared to controls at 2.5 mg/kg (ip) against P388 Lymphocytic Leukemia in mice. Type of data set: functional, Mus musculus. A digest of the protocol: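 P388 leukemia cells given ip to male CDF1 mice; ip dosing began 24 h later, nine daily doses, as suspensions in Klucel (hydroxypropylcellulose) or water. Acute toxicity checked on day 5. Survival read on day 30 as median survival time of treated versus control mice (% T/C). Weight difference is treated minus control, in grams.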

Data set [8] concerns P388. Kind of data set: Median survival time of test animals compared to controls at 20 mg/kg (ip) against P388 Lymphocytic Leukemia in mice. Type of data set: functional, Mus musculus. A digest of the protocol: as §3
Data set [9] relates to P388. As to the kind of experiment: Median survival time of test animals compared to controls at 25 mg/kg (ip) against P388 Lymphocytic Leukemia in mice. Type of data set: functional, Mus musculus. A digest of the protocol:
as §4

In data set [10] the test system is P388. As to the kind of experiment: Median survival time of test animals compared to controls at 40 mg/kg (ip) against P388 Lymphocytic Leukemia in mice. Type of data set: functional, Mus musculus. The gist of the method: as §3
Data set [11] has as its system P388. As to the kind of experiment: Median survival time of test animals compared to controls at 5 mg/kg (ip) against P388 Lymphocytic Leukemia in mice. The format is functional, Mus musculus. A digest of the protocol:
as §3

The subject of data set [12] is P388. As to the kind of experiment: Median survival time of test animals compared to controls at 50 mg/kg (ip) against P388 Lymphocytic Leukemia in mice. The format is functional, Mus musculus. The gist of the method:
as §4

In data set [13] the test system is P388. As to the kind of experiment: Median survival time of test animals compared to controls at 6.25 mg/kg (ip) against P388 Lymphocytic Leukemia in mice. The format is functional, Mus musculus. The gist of the method: as §4
Data set [14] concerns P388. As to the kind of experiment: Median survival time of test animals compared to controls at 80 mg/kg (ip) against P388 Lymphocytic Leukemia in mice. The format is functional, Mus musculus. The gist of the method: as §3
Data set [15] concerns P388. Kind of data set: Log of the tumor cell population at the end of treatment at 10 mg/kg (ip) against P388 Lymphocytic Leukemia in mice. Type of data set: functional, Mus musculus.
For data set [16], the system named is P388. As to the kind of experiment: Log of the tumor cell population at the end of treatment at 100 mg/kg (ip) against P388 Lymphocytic Leukemia in mice. Type of data set: functional, Mus musculus.
For data set [17], the system named is P388. As to the kind of experiment: Log of the tumor cell population at the end of treatment at 12.5 mg/kg (ip) against P388 Lymphocytic Leukemia in mice. The format is functional, Mus musculus.
Data set [18] relates to P388. Kind of data set: Log of the tumor cell population at the end of treatment at 20 mg/kg (ip) against P388 Lymphocytic Leukemia in mice. Type of data set: functional, Mus musculus.
Data set [19] concerns P388. As to the kind of experiment: Log of the tumor cell population at the end of treatment at 25 mg/kg (ip) against P388 Lymphocytic Leukemia in mice. The format is functional, Mus musculus.
In data set [20] the test system is P388. Kind of data set: Log of the tumor cell population at the end of treatment at 40 mg/kg (ip) against P388 Lymphocytic Leukemia in mice. Type of data set: functional, Mus musculus.
The test system of data set [21] is P388. Kind of data set: Log of the tumor cell population at the end of treatment at 5 mg/kg (ip) against P388 Lymphocytic Leukemia in mice. Type of data set: functional, Mus musculus.
The test system of data set [22] is P388. Kind of data set: Log of the tumor cell population at the end of treatment at 50 mg/kg (ip) against P388 Lymphocytic Leukemia in mice. Type of data set: functional, Mus musculus.
The subject of data set [23] is P388. Kind of data set: Log of the tumor cell population at the end of treatment at 6.25 mg/kg (ip) against P388 Lymphocytic Leukemia in mice. The format is functional, Mus musculus.
The test system of data set [24] is P388. Kind of data set: Log of the tumor cell population at the end of treatment at 80 mg/kg (ip) against P388 Lymphocytic Leukemia in mice. The format is functional, Mus musculus.
Data set [25] relates to P388. Kind of data set: Weight difference at 25 mg/kg (ip)against P388 Lymphocytic Leukemia in mice. Type of data set: functional, Mus musculus. A digest of the protocol:
as §1

The test system of data set [26] is P388. Kind of data set: Weight difference at 5 mg/kg (ip)against P388 Lymphocytic Leukemia in mice. Type of data set: functional, Mus musculus. The gist of the method: as §2
Data set [27] relates to P388. Kind of data set: Weight difference at 10 mg/kg (ip)against P388 Lymphocytic Leukemia in mice. The format is functional, Mus musculus. The gist of the method: as §2
The test system of data set [28] is P388. Kind of data set: Weight difference at 100 mg/kg (ip)against P388 Lymphocytic Leukemia in mice. The format is functional, Mus musculus. The gist of the method:
as §1

In data set [29] the test system is P388. As to the kind of experiment: Weight difference at 12.5 mg/kg (ip)against P388 Lymphocytic Leukemia in mice. The format is functional, Mus musculus. A digest of the protocol: as §5
Data set [30] deals with P388. Kind of data set: Weight difference at 2.5 mg/kg (ip)against P388 Lymphocytic Leukemia in mice. The format is functional, Mus musculus. A digest of the protocol:
as §2

Data set [31] deals with P388. As to the kind of experiment: Weight difference at 20 mg/kg (ip)against P388 Lymphocytic Leukemia in mice. Type of data set: functional, Mus musculus. The gist of the method:
as §2

The nature of data set [32]: Water solubility of the compound. The format is ADME. To be noted: read-out: S. A digest of the protocol:
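Excess bis(carbamate) (30-60 mg) in 2 mL distilled water, vortexed 10 min, filtered through Teflon wool and diluted. UV absorbance read at 291 nm. Concentration from a linear Beer's law calibration made with a salt standard (r = 0.998).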

Data set [33] has as its system P388. Kind of data set: Weight difference at 40 mg/kg (ip)against P388 Lymphocytic Leukemia in mice. Type of data set: functional, Mus musculus. A digest of the protocol: as §2
A short description of data set [34]: Half life was determined.

A word on the T/C: it is the ratio of treated to control. One may read the half-life as the time in which the quantity being followed falls by half.

As for `CC(C)NC(=O)OCc1c(COC(=O)NC(C)C)c(-c2ccc(Cl)c(Cl)c2)n2c1CCC2`, the Weight change was -5.3 g in data set [1]; -2.8 g in [2]; -4 g in data set [3]; -3.9 g in data set [25]; -0.8 g in [26]; -0.7 g in [27]. Moreover, the Weight change in data set [28] was -5.6 g; in data set [29] it was -3.4 g; in data set [30], -0.5 g; in data set [31], -1.8 g; in data set [33], -2.6 g. Moreover, the T/C in data set [4] is 141%; in data set [5], 110%; in data set [6], 160%; in data set [7], 135%; in data set [8], 144%; in data set [9] it was 179%. Also, the T/C in [10] is 155%; in data set [11], 127%; in data set [12], 205%; in [13], 164%; in [14] it was 126%. Also, the Log cell kill in [7] is -1.52; in data set [15], -1.44; in data set [16], -1.4; in data set [17] it was 1.7; in data set [18] it was -1.41; in data set [19] it was 3.16. The Log cell kill is on record as -1.25 in [20]; -1.63 in [21]; 5.25 in [22]; 2.01 in [23]; -1.64 in [24]. The solubility in data set [32] was determined as 0.00126 mM (≈ 0.608 µg/mL). Further, in data set [34], the half-life amounted to 13 min.

Turning to `CC(C)NC(=O)OCc1c(COC(=O)NC(C)C)c(-c2ccc(Cl)c(Cl)c2)n2c1CC(OC(=O)CCC(=O)[O-])C2.[K+]` (configuration not stated), the solubility in [32] was 38.8 mM. The half-life in data set [34] amounted to 92 min.
